Activity calls are given as the source filed them. The calls are words filed in the database; no cut-off is given here.
Legend:
[1] = Toxicity in BALB/c nude mouse xenografted with human MDA-MB-231 cells assessed as effect on body weight at 25 to 50 mg/kg, ip administered every 3 days for 4 weeks; format: organism-based; details: in vivo, 672 h, dose 25-50 mg/kg
Method in brief: (§1)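 Nude mice given 3×10^6 MDA-MB-231 cells in 200 µL PBS, injected subcutaneously into the right flank. Once tumors reached about 100 mm³, mice were randomized into four groups. Dosing was 25 or 50 mg/kg i.p. every three days for four weeks. Tumor volume, tumor weight and body weight were followed. n = 6, mean ± SD.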

[2] = molecular target: T1, Glutaminase kidney isoform, mitochondrial (Homo sapiens) (UniProt O94925); experiment: Potency index, ratio of WA IC50 to compound IC50 for inhibition of human GLS1
T1 sequence (whole entry): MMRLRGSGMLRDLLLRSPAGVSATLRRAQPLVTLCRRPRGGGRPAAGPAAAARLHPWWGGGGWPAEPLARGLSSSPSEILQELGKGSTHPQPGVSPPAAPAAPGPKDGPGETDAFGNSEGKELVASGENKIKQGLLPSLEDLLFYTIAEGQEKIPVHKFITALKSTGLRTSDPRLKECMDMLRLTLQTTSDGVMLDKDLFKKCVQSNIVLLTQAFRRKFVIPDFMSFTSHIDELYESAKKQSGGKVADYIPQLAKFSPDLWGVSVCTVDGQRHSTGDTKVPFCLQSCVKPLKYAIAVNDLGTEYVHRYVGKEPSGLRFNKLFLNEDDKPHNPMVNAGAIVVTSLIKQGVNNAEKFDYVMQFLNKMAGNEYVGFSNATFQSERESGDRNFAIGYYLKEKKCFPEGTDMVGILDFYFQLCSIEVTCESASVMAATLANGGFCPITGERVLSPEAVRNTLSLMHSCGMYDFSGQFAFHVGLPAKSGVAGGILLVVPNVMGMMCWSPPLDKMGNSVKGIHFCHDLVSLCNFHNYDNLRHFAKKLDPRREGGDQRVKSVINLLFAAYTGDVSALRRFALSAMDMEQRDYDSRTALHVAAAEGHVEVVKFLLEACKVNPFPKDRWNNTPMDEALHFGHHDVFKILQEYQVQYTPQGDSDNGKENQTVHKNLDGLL
Method in brief: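 Human GLS1 hydrolase activity measured with a commercial GLS1 inhibitor screening kit, following the manufacturer's protocol. Single-point screening was run at 10 μM.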

MDA-MB-231 [3] = experiment: Induction of apoptosis in human MDA-MB-231 cells assessed as late apoptotic cells at 160 nM incubated for 12 hrs by annexin V-FITC/PI based flow cytometric analysis (reference value: 0.7%); format: functional
Method in brief: (§2)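 Cells exposed to compound or 0.1% DMSO for 12 h at 37°C, then resuspended in PBS at 1×10^5 cells/mL. Stained with annexin V-FITC and PI for 20 min at room temperature in the dark, then analysed by flow cytometry. Quadrant percentages reported: lower right early apoptotic, upper right late apoptotic. n = 4, mean ± SD.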

MDA-MB-231 [4] = experiment: Induction of apoptosis in human MDA-MB-231 cells assessed as early apoptotic cells at 160 nM incubated for 12 hrs by annexin V-FITC/PI based flow cytometric analysis (reference value: 1.2%); format: functional; method in brief: as §2
MDA-MB-231 [5] = experiment: Potency index, ratio of WA IC50 to compound IC50 for antiproliferative activity against human MDA-MB-231 cells after 24 hrs by MTT assay; format: functional
Method in brief: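 Ratio calculated from MTT IC50 values in MDA-MB-231 cells. Cells seeded at 5×10^3/well for 24 h, then treated 24 h at 0.078-10 µM with 0.1% DMSO as vehicle. Absorbance read at 570 nm after 4 h MTT and DMSO solubilization. Triplicate wells, at least three repeats.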

MDA-MB-231 [6] = experiment: Induction of apoptosis in human MDA-MB-231 cells assessed as late apoptotic cells at 640 nM incubated for 12 hrs by annexin V-FITC/PI based flow cytometric analysis (reference value: 0.7%); format: functional; method in brief: as §2
MDA-MB-231 [7] = experiment: Induction of apoptosis in human MDA-MB-231 cells assessed as viable cells at 320 nM incubated for 12 hrs by annexin V-FITC/PI based flow cytometric analysis (reference value: 98.1%); format: functional; details: read-out: Activity; method in brief: as §2
MDA-MB-231 [8] = experiment: Induction of apoptosis in human MDA-MB-231 cells assessed as early apoptotic cells at 320 nM incubated for 12 hrs by annexin V-FITC/PI based flow cytometric analysis (reference value: 1.2%); format: functional; method in brief: as §2
MDA-MB-231 [9] = experiment: Induction of apoptosis in human MDA-MB-231 cells assessed as viable cells at 640 nM incubated for 12 hrs by annexin V-FITC/PI based flow cytometric analysis (reference value: 98.1%); format: functional; details: read-out: Activity; method in brief: as §2
MDA-MB-231 [10] = experiment: Induction of apoptosis in human MDA-MB-231 cells assessed as necrotic cells at 320 nM incubated for 12 hrs by annexin V-FITC/PI based flow cytometric analysis (reference value: 0.1%); format: functional; method in brief: as §2
[11] = Toxicity in BALB/c nude mouse xenografted with human MDA-MB-231 cells assessed as spleen tissue damage at 25 to 50 mg/kg, ip administered every 3 days for 4 weeks; format: organism-based; details: in vivo, 672 h, dose 25-50 mg/kg
Method in brief: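 Xenograft-bearing nude mice (MDA-MB-231, s.c. right flank, treated from about 100 mm³) received 25 or 50 mg/kg i.p. every three days for four weeks. At the end mice were euthanized, and visceral organs were fixed in 4% paraformaldehyde for histopathology.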

MDA-MB-231 [12] = experiment: Antitumor activity against human MDA-MB-231 cells xenografted in BALB/c nude mouse assessed as reduction in tumor volume at 25 to 50 mg/kg, ip administered every 3 days for 4 weeks; format: functional, organism-based; details: dose 25-50 mg/kg; method in brief: as §1
MDA-MB-231 [13] = experiment: Antitumor activity against human MDA-MB-231 cells xenografted in BALB/c nude mouse assessed as reduction in tumor weight at 25 to 50 mg/kg, ip administered every 3 days for 4 weeks; format: functional, organism-based; details: dose 25-50 mg/kg; method in brief: as §1
MDA-MB-231 [14] = experiment: Antitumor activity against human MDA-MB-231 cells xenografted in BALB/c nude mouse assessed as tumor growth inhibition at 25 to 50 mg/kg, ip administered every 3 days for 4 weeks; format: functional, organism-based; details: dose 25-50 mg/kg; method in brief: as §1

Ratio IC50 [2]: 20
Structure (SMILES): CC(=O)O[C@H]1C=C([C@H](C)[C@H]2CC(C)=C(C)C(=O)O2)[C@@]2(C)CC[C@H]3[C@@H](C[C@H]4O[C@]45[C@@H](OC(=O)CCCC(=O)Nc4ccc(N6CCOCC6)c(F)c4)C=CC(=O)[C@]35C)[C@@]12O
Activity [1]: Non-Toxic
Activity (MDA-MB-231 [3]): 1%
Activity (MDA-MB-231 [4]): 2.6%
Ratio IC50 (MDA-MB-231 [5]): 20
Activity (MDA-MB-231 [6]): 11.7%
viability at 0.32 µM (MDA-MB-231 [7]): 80.3%
Activity (MDA-MB-231 [8]): 16.7%
viability at 0.64 µM (MDA-MB-231 [9]): 59.7%
Activity (MDA-MB-231 [10]): 0.1%
Activity [11]: Non-Toxic
Activity (MDA-MB-231 [12]): Active
Activity (MDA-MB-231 [13]): Active
Activity (MDA-MB-231 [14]): Active
